Results as given in ChEMBL document CHEMBL1914395, “Design, synthesis, and biological evaluation of callophycin A and analogues as potential chemopreventive and anticancer agents” (Bioorg Med Chem, 2011).

Target: NAD(P)H dehydrogenase [quinone] 1 (Mus musculus) (UniProt Q64669)
Assay: Induction of quinone reductase 1 activity in mouse Hepa-1c1c7 cells at 50 uM by MTT assay relative to untreated control
Assay type: cell-based
Details: not given
Summary of the method: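 Hepa 1c1c7 murine hepatoma cells treated with compound at 50 μM. QR1 measured by NADPH-dependent, menadiol-mediated reduction of MTT to formazan. Protein measured by crystal violet staining of identical plates. Specific activity is nmol formazan per mg protein per min. Induction ratio is treated versus DMSO-treated control.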

Sequence of NAD(P)H dehydrogenase [quinone] 1 (Mus musculus) (Q64669 whole entry): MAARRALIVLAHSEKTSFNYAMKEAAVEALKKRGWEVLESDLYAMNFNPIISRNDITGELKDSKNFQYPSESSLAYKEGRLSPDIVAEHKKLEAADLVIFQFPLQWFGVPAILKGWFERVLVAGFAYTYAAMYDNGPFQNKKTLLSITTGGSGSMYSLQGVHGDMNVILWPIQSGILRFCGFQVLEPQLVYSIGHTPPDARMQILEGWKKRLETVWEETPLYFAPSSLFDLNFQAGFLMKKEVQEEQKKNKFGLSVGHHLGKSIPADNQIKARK

Structure (SMILES)	Ratio
COC(=O)[C@H]1Cc2c([nH]c3ccccc23)CN1	1.1
O=C(O)[C@@H]1Cc2c([nH]c3ccccc23)CN1Cc1ccccc1	2.4
CCCCCNC(=O)N1Cc2[nH]c3ccccc3c2C[C@@H]1C(=O)OC	4.3
O=C(O)[C@@H]1Cc2c([nH]c3ccccc23)CN1CC1CC1	2.4

System: not listed separately
Assay: Inhibition of TNF-alpha-induced NFkappaB activation in human HEK293 cells after 6 hrs by luciferase assay
Assay type: cell-based
Details: HEK293, 6 h
Summary of the method: (§1)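 Cells incubated 6 h with TNFα plus test compound, then luciferase activity measured. Results expressed as percent of TNFα-treated control. Screening concentration 50 μM.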

Structure (SMILES)	IC50 [µM]
COC(=O)[C@H]1Cc2c([nH]c3ccccc23)CN1	22.1
O=C(O)[C@@H]1Cc2c([nH]c3ccccc23)CN1Cc1ccccc1	21.4
CCCCCNC(=O)N1Cc2[nH]c3ccccc3c2C[C@@H]1C(=O)OC	15.9

Target: NAD(P)H dehydrogenase [quinone] 1 (Mus musculus) (UniProt Q64669)
Assay: Induction of quinone reductase 1 in mouse Hepa 1c1c7 cells assessed as concentration of compound required to double enzyme activity by MTT assay
Assay type: cell-based
Details: not given
Summary of the method: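 Dose-response in Hepa 1c1c7 cells, run for substances with induction ratio >2 at 50 μM. QR1 activity measured as menadiol-mediated, NADPH-dependent MTT reduction to formazan, normalised to crystal violet protein content. CD is the concentration that doubles specific activity relative to DMSO control.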

Structure (SMILES)	CD [µM]
O=C(O)[C@@H]1Cc2c([nH]c3ccccc23)CN1Cc1ccccc1	8.1
CCCCCNC(=O)N1Cc2[nH]c3ccccc3c2C[C@@H]1C(=O)OC	0.2
O=C(O)[C@@H]1Cc2c([nH]c3ccccc23)CN1CC1CC1	27.6

System: HEK293
Assay: Inhibition of TNF-alpha-induced NFkappaB activation in human HEK293 cells assessed as cell survival at 50 uM after 6 hrs by luciferase assay relative to control
Assay type: cell-based
Details: not given

Structure (SMILES)	Survival [%]
COC(=O)[C@H]1Cc2c([nH]c3ccccc23)CN1	60.3
O=C(O)[C@@H]1Cc2c([nH]c3ccccc23)CN1Cc1ccccc1	49.1
CCCCCNC(=O)N1Cc2[nH]c3ccccc3c2C[C@@H]1C(=O)OC	140
O=C(O)[C@@H]1Cc2c([nH]c3ccccc23)CN1CC1CC1	234

Target: NAD(P)H dehydrogenase [quinone] 1 (Mus musculus) (UniProt Q64669)
Assay: Induction of quinone reductase 1 activity in mouse Hepa-1c1c7 cells assessed as cell survival at 50 uM by MTT assay relative to control
Assay type: cell-based
Details: not given

Structure (SMILES)	Survival [%]
COC(=O)[C@H]1Cc2c([nH]c3ccccc23)CN1	115
O=C(O)[C@@H]1Cc2c([nH]c3ccccc23)CN1Cc1ccccc1	105
CCCCCNC(=O)N1Cc2[nH]c3ccccc3c2C[C@@H]1C(=O)OC	12.7
O=C(O)[C@@H]1Cc2c([nH]c3ccccc23)CN1CC1CC1	90.7

Target: T1, Aromatase (Homo sapiens, UniProt P11511)
T1 sequence (P11511 whole entry): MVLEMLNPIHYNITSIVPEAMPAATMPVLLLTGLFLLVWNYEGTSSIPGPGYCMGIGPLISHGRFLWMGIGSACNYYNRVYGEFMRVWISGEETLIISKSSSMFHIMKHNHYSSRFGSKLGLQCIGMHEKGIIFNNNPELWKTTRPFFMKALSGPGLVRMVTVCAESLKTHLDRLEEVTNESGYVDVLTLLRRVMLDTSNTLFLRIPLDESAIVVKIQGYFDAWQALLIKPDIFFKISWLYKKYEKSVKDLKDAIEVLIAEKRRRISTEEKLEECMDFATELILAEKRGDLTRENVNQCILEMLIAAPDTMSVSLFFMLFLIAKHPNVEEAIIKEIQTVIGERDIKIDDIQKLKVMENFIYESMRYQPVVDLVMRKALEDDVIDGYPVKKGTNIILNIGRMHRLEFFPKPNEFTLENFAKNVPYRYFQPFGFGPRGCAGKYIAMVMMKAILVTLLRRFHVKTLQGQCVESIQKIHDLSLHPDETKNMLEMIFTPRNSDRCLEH
Assay: Inhibition of aromatase at 50 uM after 10 mins preincubation by plate reader relative to control
Details: not given
Summary of the method: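 CYP19 enzyme. Compound pre-incubated 10 min with an NADPH-regenerating system (NADP+, glucose 6-phosphate, G6PDH, MgCl2, albumin) in 50 mM potassium phosphate pH 7.4. Enzyme and 0.4 μM dibenzylfluorescein substrate then added, 30 min at 37 °C. Quenched with 2 N NaOH and incubated a further 2 h at 37 °C. Fluorescence read at ex 485/em 530 nm. Compound tested at 50 μM.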

Structure (SMILES)	inhibition at 50 µM [%]
COC(=O)[C@H]1Cc2c([nH]c3ccccc23)CN1	14.3
O=C(O)[C@@H]1Cc2c([nH]c3ccccc23)CN1Cc1ccccc1	28
CCCCCNC(=O)N1Cc2[nH]c3ccccc3c2C[C@@H]1C(=O)OC	11.1
O=C(O)[C@@H]1Cc2c([nH]c3ccccc23)CN1CC1CC1	30.2

System: HEK293
Assay: Inhibition of TNF-alpha-induced NFkappaB activation in human HEK293 cells at 50 uM after 6 hrs by luciferase assay relative to control
Assay type: cell-based
Details: not given
Summary of the method: as §1

Structure (SMILES)	inhibition [%]
COC(=O)[C@H]1Cc2c([nH]c3ccccc23)CN1	58.4
O=C(O)[C@@H]1Cc2c([nH]c3ccccc23)CN1Cc1ccccc1	59.5
CCCCCNC(=O)N1Cc2[nH]c3ccccc3c2C[C@@H]1C(=O)OC	62.1
O=C(O)[C@@H]1Cc2c([nH]c3ccccc23)CN1CC1CC1	33.7

Target: T2, Nitric oxide synthase, inducible (Mus musculus) (UniProt P29477)
T2 sequence (whole entry): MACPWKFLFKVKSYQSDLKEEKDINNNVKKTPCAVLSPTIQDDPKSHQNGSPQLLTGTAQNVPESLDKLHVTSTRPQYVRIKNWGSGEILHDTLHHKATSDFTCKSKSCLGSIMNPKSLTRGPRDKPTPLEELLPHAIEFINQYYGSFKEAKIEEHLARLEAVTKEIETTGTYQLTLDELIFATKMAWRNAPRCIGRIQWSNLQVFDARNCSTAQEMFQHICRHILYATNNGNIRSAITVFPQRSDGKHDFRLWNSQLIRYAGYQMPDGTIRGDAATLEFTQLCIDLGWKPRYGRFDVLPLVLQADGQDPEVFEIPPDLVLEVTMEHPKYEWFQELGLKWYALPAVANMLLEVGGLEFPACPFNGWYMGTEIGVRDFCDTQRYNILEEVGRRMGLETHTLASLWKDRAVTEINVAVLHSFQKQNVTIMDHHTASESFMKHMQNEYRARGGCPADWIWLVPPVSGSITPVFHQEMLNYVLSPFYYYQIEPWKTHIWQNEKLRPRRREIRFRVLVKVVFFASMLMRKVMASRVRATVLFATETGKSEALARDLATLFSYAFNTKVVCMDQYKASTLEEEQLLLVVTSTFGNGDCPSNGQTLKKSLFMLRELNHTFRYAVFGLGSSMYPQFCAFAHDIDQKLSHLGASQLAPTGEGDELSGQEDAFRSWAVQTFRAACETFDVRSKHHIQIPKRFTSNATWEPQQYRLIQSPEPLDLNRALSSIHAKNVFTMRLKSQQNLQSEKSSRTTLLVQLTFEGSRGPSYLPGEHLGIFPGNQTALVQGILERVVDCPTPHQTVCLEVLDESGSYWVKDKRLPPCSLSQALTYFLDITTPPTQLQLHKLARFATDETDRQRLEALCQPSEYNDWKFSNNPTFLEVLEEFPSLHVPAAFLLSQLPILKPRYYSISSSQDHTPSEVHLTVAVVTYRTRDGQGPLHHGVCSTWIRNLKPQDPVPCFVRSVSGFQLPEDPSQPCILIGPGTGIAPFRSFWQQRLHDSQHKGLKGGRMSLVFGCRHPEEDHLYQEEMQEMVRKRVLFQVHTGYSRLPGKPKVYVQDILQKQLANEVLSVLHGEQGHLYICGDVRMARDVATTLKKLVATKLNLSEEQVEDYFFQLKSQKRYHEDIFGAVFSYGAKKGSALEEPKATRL
Assay: Inhibition of iNOS-mediated nitric oxide production in LPS-stimulated mouse RAW 264.7 cells assessed as cell survival at 50 uM pretreated 15 mins before LPS challenge measured after 20 hrs relative to control
Assay type: cell-based
Details: not given
Summary of the method: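 RAW 264.7 cells were incubated at 37°C, 5% CO2 for 24 h. They were then exposed to compound for 15 min before LPS (1 μg/mL) was added for 20 h. Cytotoxicity was measured by SRB staining under the same conditions. Survival is expressed as % relative to vehicle-treated controls at 50 μM.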

Structure (SMILES)	Survival [%]
COC(=O)[C@H]1Cc2c([nH]c3ccccc23)CN1	116
O=C(O)[C@@H]1Cc2c([nH]c3ccccc23)CN1Cc1ccccc1	119
CCCCCNC(=O)N1Cc2[nH]c3ccccc3c2C[C@@H]1C(=O)OC	90.5
O=C(O)[C@@H]1Cc2c([nH]c3ccccc23)CN1CC1CC1	135

System: MCF7
Assay: Antiproliferative activity against human MCF7 cells assessed as survival at 50 uM after 72 hrs by SRB assay relative to control
Assay type: functional
Details: MCF7, 72 h, read-out: Survival
Summary of the method: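 MCF7 cells (1 × 10^4 per well) were plated onto compound and kept at 37°C, 5% CO2 for 72 h. Cells were fixed in 10% TCA for 30 min and stained with 0.4% SRB in 1% acetic acid for 30 min. Bound dye was dissolved in 10 mM Tris (pH 10.0) and read at 515 nm. Survival is given as % of DMSO-treated controls, screened at 50 μM.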

Structure (SMILES)	viability at 50 µM [%]
CCCCCNC(=O)N1Cc2[nH]c3ccccc3c2C[C@@H]1C(=O)OC	50.5
O=C(O)[C@@H]1Cc2c([nH]c3ccccc23)CN1CC1CC1	108

Target: T2, Nitric oxide synthase, inducible (Mus musculus)
Assay: Inhibition of iNOS-mediated nitric oxide production in LPS-stimulated mouse RAW 264.7 cells at 50 uM pretreated 15 mins before LPS challenge measured after 20 hrs relative to control
Assay type: cell-based
Details: not given
Summary of the method: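 RAW 264.7 cells cultured 24 h at 37°C, then given serially diluted compounds for 15 min before LPS (1 μg/mL) for 20 h. Nitrite in the medium measured with Griess reagent at 540 nm against a sodium nitrite standard curve. Cytotoxicity checked by SRB under the same conditions.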

Structure (SMILES)	inhibition [%]
COC(=O)[C@H]1Cc2c([nH]c3ccccc23)CN1	7.2
O=C(O)[C@@H]1Cc2c([nH]c3ccccc23)CN1Cc1ccccc1	6.9
CCCCCNC(=O)N1Cc2[nH]c3ccccc3c2C[C@@H]1C(=O)OC	36.2
O=C(O)[C@@H]1Cc2c([nH]c3ccccc23)CN1CC1CC1	-7
